Assay outcomes from PubChem BioAssay.
Most compounds without a hit are left out; they make up all but 1.1% or so of the library.
proCasp7 act = procaspase-7 activators, primary screen, counter-screen for procaspase-3 activator project, biochemical, absorbance, HTS, human; Caspase-7 (Homo sapiens), P55210; recombinant procaspase-7, Ac-DEVD-pNA absorbance 405 nm; D23A/D198A/D206A triple mutant, cannot self-cleave; scale: DMSO 0, 5 µM enzyme 100; activation, % at 8.5 µM; 330,000 tested, 0.093% active; AID 463210, 2010;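 active means percent activation above the screen-wide mean plus 3 SD, cut at about 25% in these data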
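Test system: Procaspase-7 triple mutant (PC-7 D3A). Also added: Ac-DEVD-pNA substrate, 400 µM as added. Schedule: 1 h enzyme–compound preincubation and 2 h substrate reaction, both 25 °C. Signal: p-Nitroaniline absorbance at 405 nm, read at 0 and 120 min. Control set: low DMSO alone, high DMSO plus 5 µM PC-7.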
LYPLA2 counter = LYPLA2 inhibitors, primary screen, counter-screen for PME1 inhibitor project, biochemical, fluorescence polarization, FP-Rh probe ABPP. Acyl-protein thioesterase 2 (Homo sapiens), O95372. recombinant LYPLA2. 320,000 tested, 0.38% active. AID 2177, 2009. inhibition, % at 5.9 µM;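 active means inhibition above the screen-wide mean plus 3 SD, limit set per campaign, cut at about 26% in these data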;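 further: 0% = LYPLA2 with DMSO and 100% = wells lacking LYPLA2 enzyme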
proCasp3 act = activators of human procaspase-3 D3A mutant, primary screen, biochemical, absorbance, PC-3 D3A mutant, single concentration; Caspase-3 (Homo sapiens), P42574; recombinant procaspase-3 D3A, Ac-DEVD-pNA absorbance 405 nm; activation, % at 8.5 µM; 330,000 tested, 0.11% active;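 active means activation above the mean of all tested compounds plus 3 SD, cut at about 21% in these data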;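 further: 0% = DMSO alone and 100% = DMSO wells spiked with extra 5 µM PC-3 D3A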
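Test system: Procaspase-3 D3A mutant, all three cleavage aspartates alanine | Dosing: Single dose, 8.5 µM nominal compound, 0.8% DMSO | Schedule: 1 h preincubation, 2 h reaction | Technique: 405 nm absorbance of p-nitroaniline, reads at 0 and 120 min | Repeats: One well per compound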
PREPL inhibitor = PREPL enzyme inhibitors, primary screen, biochemical, fluorescence polarization. Prolyl endopeptidase-like (Homo sapiens), Q4J6C6. recombinant PREPL, fluorescence polarization activity-based probe. inhibition, % at 5.96 µM. 320,000 tested, 0.68% active. AID 2751, 2010;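 further: 0% = enzyme with DMSO and 100% = wells lacking enzyme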
Target sequence (Q4J6C6 whole entry, looked up): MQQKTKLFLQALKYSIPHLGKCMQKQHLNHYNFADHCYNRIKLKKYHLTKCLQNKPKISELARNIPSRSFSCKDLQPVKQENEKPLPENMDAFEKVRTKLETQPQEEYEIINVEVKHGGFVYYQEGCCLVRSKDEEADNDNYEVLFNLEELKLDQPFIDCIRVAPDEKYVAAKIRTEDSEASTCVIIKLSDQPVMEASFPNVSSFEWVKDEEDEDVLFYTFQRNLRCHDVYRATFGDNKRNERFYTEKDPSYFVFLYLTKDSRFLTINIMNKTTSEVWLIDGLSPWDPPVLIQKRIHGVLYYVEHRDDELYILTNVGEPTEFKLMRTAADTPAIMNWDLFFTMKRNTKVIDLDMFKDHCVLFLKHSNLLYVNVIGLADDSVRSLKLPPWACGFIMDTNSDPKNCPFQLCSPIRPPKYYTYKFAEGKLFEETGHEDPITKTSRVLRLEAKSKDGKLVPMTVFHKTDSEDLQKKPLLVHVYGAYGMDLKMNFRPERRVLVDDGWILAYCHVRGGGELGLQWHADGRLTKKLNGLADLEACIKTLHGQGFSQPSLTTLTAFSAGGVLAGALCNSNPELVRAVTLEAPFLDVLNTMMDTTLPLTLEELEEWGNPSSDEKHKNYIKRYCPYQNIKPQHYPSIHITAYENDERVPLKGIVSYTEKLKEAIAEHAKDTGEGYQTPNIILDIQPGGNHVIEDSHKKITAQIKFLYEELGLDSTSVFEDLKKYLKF
LYPLA1 inh = LYPLA1 inhibitors, primary screen, counter-screen for PME1 inhibitor project, biochemical, fluorescence polarization, FP-Rh probe ABPP; Acyl-protein thioesterase 1 (Homo sapiens), O75608; recombinant LYPLA1; inhibition, % at 5.9 µM; 320,000 tested, 0.16% active; AID 2174, 2009;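 active means inhibition above the mean of all tested compounds plus 3 SD, set per campaign, cut at about 14% in these data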;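 further: inhibitors block serine hydrolase probe labeling of LYPLA1 so polarization falls; 0% = enzyme with DMSO and 100% = wells lacking LYPLA1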
LYPLA1 conf = LYPLA1 inhibitors, retest, confirmation, counter-screen for PME1 inhibitor project, biochemical, fluorescence polarization, FP-Rh probe ABPP | shares compounds with LYPLA1 inh | recombinant LYPLA1 | AID 2233, 2010 | 480 tested, 69% active | inhibition, % at 5.9 µM;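 active means mean inhibition across replicates above the hit cutoff set in the primary screen, cut at about 15% in these data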;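 further: loss of FP-Rh probe labeling of LYPLA1 seen as lower polarization; 0% = LYPLA1 with DMSO and 100% = wells lacking LYPLA1 enzyme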
LYPLA2 confirm = LYPLA2 inhibitors, retest, confirmation, counter-screen for PME1 inhibitor project, biochemical, fluorescence polarization, FP-Rh probe ABPP; shares compounds with LYPLA2 counter; recombinant LYPLA2; inhibition, % at 5.9 µM; 1,100 tested, 72% active; AID 2232, 2010;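 active means mean inhibition across replicates above the hit cutoff set in the primary screen, cut at about 26% in these data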;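 further: blocked labeling of the enzyme by serine hydrolase FP-Rh probe lowers polarization; 0% = enzyme with DMSO and 100% = wells lacking LYPLA2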
LYPLA2 ABPP = LYPLA2 inhibitors in proteome, late-stage follow-up, gel-based competitive ABPP, fluorescence, assay provider | shares compounds with LYPLA2 counter | rhLYPLA2 in mouse brain proteome, gel ABPP FP-Rh | 150 tested, 30% active | inhibition, % at 20 µM | AID 652029, 2013;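 active means inhibition of LYPLA2 enzyme probe labeling above about 50%, limit read from the data; inactive means inhibition below that limit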;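 further: loss of FP-Rh probe labeling of the LYPLA2 gel band measured as band density; 0% = DMSO only control band and 100% = blank gel background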
PREPL inh cf = human PREPL enzyme inhibitors, confirmation, biochemical, fluorescence polarization. shares compounds with PREPL inhibitor. recombinant PREPL, fluorescence polarization activity probe. inhibition, % at 5.96 µM. 2,000 tested, 67% active. AID 2803, 2010;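 further: 0% = protein with DMSO and 100% = wells lacking protein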
Numbers without * were called inactive; nt = no result given; ! = repeats disagree. Unless noted, no stated cut-off is given here; in the data, active means inhibition above about 43%; inactive means the rest.

SMILES	proCasp7 act	LYPLA2 counter	proCasp3 act	PREPL inhibitor	LYPLA1 inh	LYPLA2 confirm	PREPL inh cf	others
Clc1ccc(C(c2ccc(Cl)cc2)n2cc[n+](CC(OCc3ccc(Cl)cc3Cl)c3ccc(Cl)cc3Cl)c2)cc1 (stereo unspecified)	-2	32*	-6	-2	22*	43*	nt	LYPLA1 conf=52*
COC(=O)C1=C(c2ccc(F)cc2F)C[C@@H]2CC[C@H]1N2C(=O)NCCCOC(C)C	10	-2	7	-3	-2	nt	nt
Brc1ccc(-[n+]2c(-c3ccccc3)cc(-c3ccccc3)cc2-c2ccccc2)cc1	3	-1	4	56*	4	nt	56*
Cc1[nH]c2ccc(OCc3ccccc3)cc2c1CCN	3	-2	-3	50*	-3	nt	44*
COC(=O)C1=C(c2cccc(OCc3ccccc3)c2)C[C@@H]2CC[C@H]1N2C(=O)NCc1cccc(C(F)(F)F)c1	5	-14	-2	-17	-5	nt	nt
CC1Oc2cc3c(-c4c(O)cc(O)c5c(O)c6c(cc45)OC(C)C(C)C6=O)c(O)cc(O)c3c(O)c2C(=O)C1C (stereo unspecified)	-7	17	-2	85*	5	nt	nt
COC(=O)C1=C(c2ccc(Cl)c(C(F)(F)F)c2)C[C@@H]2CC[C@H]1N2C	5	3	1	-64	3	nt	nt
CCOC(=O)c1ccc(NC(=O)N2C[C@@H]3C[C@@H](C2)c2cccc(=O)n2C3)cc1	-3	-1	5	10	-2	nt	nt
CCN(CC)c1ccc(CN2CC=C(c3ccc(F)cc3)CC2)cc1	6	-3	3	46*	-1	nt	37
O=C1NCCN2CCCC12 (stereo unspecified)	2	30*	-5	3	1	nt	nt
COc1ccc2[nH]cc(CCN)c2c1	-5	6	1	14	0	nt	nt
COc1cc2c(cc1OC)C1[C@H]3C(=CC[C@H]1OC2O)CCN3C (stereo partly specified)	9	nt	7	17	nt	nt	nt
Fc1ccc(Cn2nnnc2CN2CCC(n3nnc4cc(C(F)(F)F)ccc43)CC2)cc1	3	20	12	-2	2	nt	nt
Cc1[nH]c2ccc(O)cc2c1CCN	2	1	-1	20	0	nt	nt
O=C(COc1ccccc1F)N1CCN(CCN2C(=O)c3cccc4cccc(c34)C2=O)CC1	5	38*	2	-6	8	35*	nt
Cc1nc2cc(C(F)(F)F)ccc2n1C1CCN(Cc2nnnn2Cc2cccs2)CC1	-5	27*	-4	8	-1	23	nt
CNc1ccc2nc3ccccc3[n+](C)c2c1	-14	117*	-9	98*	103*	94*	84*	LYPLA1 conf=83*
Oc1c(Br)c(Br)c(Br)c(Br)c1Br	-2	56*	0	6	25*	58*	nt	LYPLA1 conf=30*
COC(=O)C1=C(c2ccc(C(C)=O)cc2)C[C@@H]2CC[C@H]1N2C(=O)NCC1CC1	6	20	-6	3	5	nt	nt
O=C1CCCN1CC#CCN1CCCC1	0	-1	2	13	-4	nt	nt
COC(=O)C1=C(c2ccc(F)cc2F)C[C@@H]2CC[C@H]1N2C(=O)N1CCC(C)CC1	12	3	-7	2	3	nt	nt
Cc1nc2c(=O)n(C)c(=O)nc-2n(C)n1	-2	88*	-9	44*	88*	95*	51*	LYPLA1 conf=83*
CCOC(=O)c1c(NS(=O)(=O)c2ccccc2)n(CCCOC)c2nc3ccccc3nc12	-23	96*	-13	46*	83*	0	11	LYPLA1 conf=1
CCC(CO)NC(=O)C1C=C2c3cccc4[nH]cc(c34)CC2N(C)C1 (stereo unspecified)	6	-8	-2	31	-2	nt	nt
O=C1C(=O)c2ccccc2-c2ccccc21	-9	85*	-2	53*	83*	90*	50*	LYPLA1 conf=85*
SMILES	proCasp7 act	LYPLA2 counter	proCasp3 act	PREPL inhibitor	LYPLA1 inh	LYPLA2 confirm	PREPL inh cf	others
O=C(COc1ccc(Cl)cc1)N1CCN(Cc2ccc([N+](=O)[O-])cc2)CC1	-10	57*	-3	1	9	61*	nt	LYPLA2 ABPP=47
COC(=O)C1=C(c2ccc(-c3ccccc3)c(F)c2)C[C@@H]2CC[C@H]1N2C(=O)NCCOc1ccccc1	-15	-3	1	-32	-3	nt	nt
O=C(COc1ccccc1)N1CCN(CCN2C(=O)c3cccc4cccc(c34)C2=O)CC1	2	16	2	8	3	nt	nt
O=C(COc1ccc(Cl)cc1Cl)N1CCN(C/C=C/c2ccccc2)CC1	4	76*	-6	-18	13	78*	nt	LYPLA2 ABPP=56*
COc1ccc2[nH]c3c(c2c1)CCN=C3C	-9	-4	3	82*	-6	nt	41
COCCCn1c(N)c(C(=O)OCCOC)c2nc3ccccc3nc21	-5	5	-1	1	-1	nt	nt
COc1ccc(OC)c(N2C(=O)/C(=C/c3ccco3)C(=O)NC2=S)c1	-17	30*	-17	41	-13	-11	nt
[O-]c1ccccc1-[n+]1c(-c2ccccc2)cc(-c2ccccc2)cc1-c1ccccc1	2	-1	2	45*	-2	nt	54*
C[n+]1c2ccccc2nc2ccc(NCCO)cc21	-8	63*	2	69*	70*	48*	66*	LYPLA1 conf=63*
O=C1C(=O)c2cccc3cccc1c23	4	4	1	6	-3	nt	nt
COC(=O)C1=C(c2ccc(OC(F)(F)F)cc2)C[C@@H]2CC[C@H]1N2C(=O)N1CCCCC1	9	4	12	-7	-1	nt	nt
